Results: ChEMBL document CHEMBL1158730, “Sesquiterpenoids from Pulicaria canariensis and their cytotoxic activities” (J Nat Prod, 2005)
The source made the active and inactive calls. No cut-off for these calls is given here.

Assays:
Type in all cases: functional, cell-based
HL-60 [1] = assay: Cytotoxicity against human HL60 cells by MTT assay
Outline: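 HL-60 cells grown in suspension in RPMI-1640 with 10% heat-inactivated FBS, penicillin 100 units/mL and streptomycin 100 μg/mL, at 37 °C in humidified 95% air/5% CO2. Density kept below 1 × 10^6 cells/mL. Viability read by MTT; IC50 (μM) given as mean ± spread.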

HL-60 [2] = assay: Induction of apoptosis in human HL60 cells assessed as nuclear chromatin condensation by Hoechst 33258 based fluorescent microscopy
Outline: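 HL-60 cells cultured 12 h without or with the indicated doses, then stained with Hoechst 33258. Condensed/fragmented chromatin scored by fluorescence microscopy as the percentage of apoptotic cells. Etoposide 10 μM as positive control. Points are the average (±SE) of triplicates from a representative experiment.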

HL-60 [3] = assay: Induction of apoptosis in human HL60 cells assessed as accumulation […] at 30 uM after 12 hrs by flow cytometry
Outline: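 HL-60 cells incubated at 30 μM for 12 h. DNA content analysed by flow cytometry to follow the diploid-to-hypodiploid shift and the cell-cycle phase distribution.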

HL-60 [4] = assay: Induction of apoptosis in human HL60 cells assessed as activation of caspase 3 after 12 hrs
Outline: (§1)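 HL-60 cells exposed to increasing concentrations for 12 h, then harvested. Cytosolic or total lysates assayed with colorimetric substrates, DEVD-pNA for caspase-3 and IETD-pNA for caspase-8. Activity expressed as x-fold over untreated control. A representative experiment run in duplicate.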

HL-60 [5] = assay: Induction of apoptosis in human HL60 cells assessed as activation of caspase 8 at after 12 hrs; outline: as §1
HL-60 [6] = assay: Induction of apoptosis in human HL60 cells assessed as cleavage of PARP-1 after 12 hrs by Western blot analysis
Outline: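 HL-60 cells treated for 12 h at the indicated concentrations. Total lysates immunoblotted with a PARP-1 monoclonal antibody that detects the native 116 kDa and cleaved 85 kDa forms. Etoposide 10 μM served as positive control.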

## CC(=O)OC/C1=C/CC[C@@]2(C)O[C@@H]2[C@@H](OC(C)=O)[C@@H](C(C)C)[C@H](OC(C)=O)C1
HL-60 [1]
  IC50: 298 µM

## C=C1CC[C@@H](C(C)C)[C@H]2[C@@H]1CC[C@@H]2C(=O)CO [PULIOPLOPANONE A]
HL-60 [1]
  IC50: 242 µM

## C=C1CC/C=C(/COC(C)=O)C[C@@H](OC(C)=O)[C@H](C(C)C)[C@H](OC(C)=O)C1=O [TRIACETOXY PULICANONE]
HL-60 [1]
  IC50: 20 µM
HL-60 [2]
  Activity: Dose-dependent effect
HL-60 [3]
  Activity: Active
HL-60 [4]
  Activity: Active
HL-60 [5]
  Activity: Active
HL-60 [6]
  Activity: Active

## CC(=O)O[C@@H]1/C=C(\C)CC[C@H]2O[C@@]2(C=O)C[C@@H](OC(C)=O)[C@@H]1C(C)C [PULICANARAL A]
HL-60 [1]
  IC50: 115 µM

## CC(=O)O[C@H]1[C@@H](C(C)C)[C@H](OC(C)=O)C[C@]2(C=O)O[C@@H]2CC[C@@]2(C)O[C@@H]12 [PULICANARAL B]
HL-60 [1]
  IC50: 264 µM
